In data set [1] the test system is Mus musculus. In words: Anticonvulsant activity in Albino Swiss mouse assessed as protection against pentetrazol-induced clonic seizure at 0.1 ED50, ip administered 60 mins prior to test relative to untreated control. In kind it is functional. In a few lines: (§1)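 Male Albino Swiss mice (18-30 g); compound given i.p. as suspension in 0.5% methylcellulose 60 min before test; pentylenetetrazole 110 mg/kg s.c. Scored as number of mice with clonic seizures, tonic convulsions and deaths per animals tested; Fisher's exact test vs solvent control.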

The test system of data set [2] is Mus musculus. The data set is described as follows: Neurotoxicity in Albino Swiss mouse assessed as induction of myorelaxation at 0.0125 to 0.1 ED50, ip after 60 mins by rotarod test. Type of data set: toxicity, organism-based. To be noted: in vivo, 1 h. In general terms: The rotarod test checks motor coordination on a turning rod.
The test system of data set [3] is Mus musculus. In words: Neurotoxicity in Albino Swiss mouse assessed as induction of myorelaxation at 0.0125 to 0.1 ED50, ip after 60 mins by chimney test. Type of data set: toxicity, organism-based. Particulars: in vivo, 1 h.
Data set [4] deals with Mus musculus. In words: Neurotoxicity in Albino Swiss mouse assessed as impairment in motor coordination at 0.0125 to 0.1 ED50, ip after 60 mins by rotarod test. Particulars: in vivo, 1 h. Type of data set: toxicity, organism-based.
The target of data set [5] is 5-hydroxytryptamine receptor 2A (Rattus norvegicus, UniProt P14842). In words: Displacement of [3H]ketanserin from 5HT2A receptor in Sprague-Dawley rat brain cortex incubated for 15 mins. The method, boiled down: (§2)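 Rat frontal cortex homogenized in 50 mM Tris-HCl, 0.5 mM EDTA, 10 mM MgCl2, pH 7.4, washed, resuspended with 0.1% ascorbate and pargyline. Triplicates: 5-HT2A used 0.4 nM [3H]ketanserin, cinanserin for nonspecific binding; 5-HT2C used 1 nM [3H]mesulergine, mianserin nonspecific, 100 nM spiperone added. 15 min at 37 C, glass-fiber filtration.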
Background: Displacement assays read how much labelled ligand stays bound in the presence of the test substance.

Data set [6] concerns the target T1, 5-hydroxytryptamine receptor 2C (Rattus norvegicus, UniProt P08909).
T1 sequence (P08909 whole entry): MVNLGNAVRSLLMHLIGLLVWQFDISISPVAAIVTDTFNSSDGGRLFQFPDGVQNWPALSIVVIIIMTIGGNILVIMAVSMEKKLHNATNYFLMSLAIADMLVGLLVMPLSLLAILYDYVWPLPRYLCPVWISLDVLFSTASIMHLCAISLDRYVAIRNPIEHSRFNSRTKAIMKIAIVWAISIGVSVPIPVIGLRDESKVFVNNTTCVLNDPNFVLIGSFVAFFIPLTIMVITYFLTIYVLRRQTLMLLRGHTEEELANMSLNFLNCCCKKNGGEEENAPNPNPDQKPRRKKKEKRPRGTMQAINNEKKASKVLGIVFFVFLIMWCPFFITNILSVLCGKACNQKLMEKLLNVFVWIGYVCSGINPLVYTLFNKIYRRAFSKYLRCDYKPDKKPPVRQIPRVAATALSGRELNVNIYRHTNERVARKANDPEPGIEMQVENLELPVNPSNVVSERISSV
In words: Displacement of [3H]mesulergine from 5HT2C receptor in Sprague-Dawley rat brain cortex incubated for 15 mins. The method, boiled down:
as §2

Data set [7] has as its system Mus musculus. The data set is described as follows: Inhibition of (+/-)DOI-induced head twitch response in Albino Swiss mouse at 28.6 mg/kg, ip administered 60 mins before (+/-)DOI injection measured for 20 mins relative to untreated control. In kind it is functional. The method, boiled down: (§3)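 Male Albino Swiss mice; compounds suspended in 0.5% methylcellulose, injected i.p. 60 min before (±)DOI 2.5 mg/kg i.p.; head twitches counted over 20 min. Mean ± SEM, percent reduction versus DOI-treated group; one-way ANOVA with Bonferroni post hoc test.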

For data set [8], the system named is Mus musculus. In words: Toxicity in Albino Swiss mouse assessed as inhibition of spontaneous locomotor activity at 0.1 ED50, ip administered 60 mins before test measured for 30 mins by photoresistor actometer analysis. Particulars: in vivo, 0.5 h. In kind it is organism-based. In a few lines:
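Spontaneous locomotion of single male Albino Swiss mice recorded in two-beam photoresistor actometers as beam crossings for 30 min, beginning 60 min after i.p. compound (suspension in 0.5% methylcellulose).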

Data set [9] has as its system Mus musculus. The data set is described as follows: Inhibition of amphetamine-induced hyperlocomotion in Albino Swiss mouse at 0.1 ED50, ip administered 60 mins prior to test measured for 30 mins by photoresistor actometer analysis. Type of data set: functional. The method, boiled down:
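Single male Albino Swiss mice; compound i.p. 60 min and amphetamine 5 mg/kg s.c. 30 min before test. Photoresistor actometers (circular cage, two light beams) counted beam crossings over 30 min; mean ± SEM, Dunnett's test vs control.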

Data set [10] has as its system Mus musculus. The data set is described as follows: Neurotoxicity in Albino Swiss mouse assessed as impairment in motor coordination at 0.0125 to 0.1 ED50, ip after 60 mins by chimney test. Type of data set: toxicity, organism-based. To be noted: in vivo, 1 h.
Data set [11] deals with Mus musculus. The data set is described as follows: Toxicity in ip dosed Albino Swiss mouse assessed as loss of righting reflex administered 60 mins before test measured up to 48 hrs. In kind it is organism-based. Particulars: in vivo. In a few lines:
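Acute toxicity in male Albino Swiss mice by Litchfield-Wilcoxon method: ED50 for loss of righting reflex after i.p. dosing, observed at 15, 30, 60, 180 min and 24, 48 h.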

The test system of data set [12] is Mus musculus. In words: Increase in body temperature in Albino Swiss mouse at 0.1 ED50, ip administered 60 mins before test measured 30 to 180 mins post dose. Type of data set: functional, organism-based. In a few lines: (§4)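 Normothermic male Albino Swiss mice; rectal temperature by thermistor thermometer. Baseline taken as mean of readings at 60 and 30 min before dosing; i.p. dose (0.1 ED50, 0.5% methylcellulose vehicle) then readings at 30, 60, 90, 120 min (to 180 min for some). Change = final minus initial; Bonferroni post hoc test.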

Data set [13] relates to Mus musculus. The data set is described as follows: Inhibition of 5-HTP-induced head twitch response in Albino Swiss mouse at 0.1 ED50, ip administered 60 mins before 5-HTP injection relative to untreated control. Type of data set: functional. The method, boiled down: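 Male Albino Swiss mice given compound i.p. (0.1 ED50, 0.5% methylcellulose) 60 min before the test; L-5-HTP 230 mg/kg i.p. injected immediately before. Head twitches counted; mean ± SEM, Dunnett's test vs control.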

The subject of data set [14] is Mus musculus. The data set is described as follows: Inhibition of (+/-)DOI-induced head twitch response in ip dosed Albino Swiss mouse administered 60 mins before (+/-)DOI injection measured for 20 mins. In kind it is functional, organism-based. In a few lines: as §3
The test system of data set [15] is Mus musculus. In words: Inhibition of (+/-)DOI-induced head twitch response in Albino Swiss mouse at 5 mg/kg, ip administered 60 mins before (+/-)DOI injection measured for 20 mins relative to untreated control. In kind it is functional. The method, boiled down: as §3
Data set [16] has as its system Mus musculus. The data set is described as follows: Inhibition of 5-HTP-induced head twitch response in ddY mouse at >=1 mg/kg, po administered 1 hr before 5-HTP injection measured after 30 mins relative to untreated control. Type of data set: functional.
The test system of data set [17] is Mus musculus. The data set is described as follows: Inhibition of (+/-)DOI-induced head twitch response in Albino Swiss mouse at 36.55 mg/kg, ip administered 60 mins before (+/-)DOI injection measured for 20 mins relative to untreated control. In kind it is functional. In a few lines:
as §3

Data set [18] deals with Mus musculus. The data set is described as follows: Anticonvulsant activity in Albino Swiss mouse assessed as protection against pentetrazol-induced tonic seizure at 0.1 ED50, ip administered 60 mins prior to test relative to untreated control. In kind it is functional. The method, boiled down: as §1
Data set [19] concerns Mus musculus. In words: Antinociceptive activity in Albino Swiss mouse assessed as inhibition of acetic acid-induced writhing response at 0.025 to 0.05 ED50, ip administered 60 mins prior to test measured for 10 mins. Type of data set: functional, organism-based. In a few lines:
(§5)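 Male Albino Swiss mice, i.p. dosing in 0.5% methylcellulose 60 min beforehand; 0.6% acetic acid injected i.p., writhing episodes counted for 10 min beginning 5 min after acid. Mean ± SEM; one-way ANOVA with Dunnett's test vs control.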
In general terms: Writhing tests count abdominal constrictions after an irritant is injected.

Data set [20] deals with Mus musculus. The data set is described as follows: Antinociceptive activity in Albino Swiss mouse assessed as inhibition of acetic acid-induced writhing response at 0.1 ED50, ip administered 60 mins prior to test measured for 10 mins. Type of data set: functional, organism-based. The method, boiled down: as §5
Data set [21] relates to Mus musculus. In words: Inhibition of (+/-)DOI-induced head twitch response in Albino Swiss mouse at 73.1 mg/kg, ip administered 60 mins before (+/-)DOI injection measured for 20 mins relative to untreated control. In kind it is functional. The method, boiled down:
as §3

The subject of data set [22] is Mus musculus. The data set is described as follows: Effect on body temperature in Albino Swiss mouse at 0.1 ED50, ip administered 60 mins before test measured 30 to 180 mins post dose. Type of data set: functional, organism-based. In a few lines: as §4
The subject of data set [23] is Mus musculus. The data set is described as follows: Protection against pentetrazol-induced mortality in Albino Swiss mouse at 0.1 ED50, ip administered 60 mins prior to test relative to untreated control. Type of data set: functional. The method, boiled down:
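Male Albino Swiss mice (18–30 g). Compound given i.p. as suspension in 0.5% methylcellulose (10 mL/kg), 60 min before test; controls got vehicle. Dose expressed as fraction of ED50 (loss of righting reflex within 48 h). Convulsions induced by pentylenetetrazole 110 mg/kg s.c.; dead animals counted per group (n=10; control n=16). Significance vs control by Fisher's exact test.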

For data set [24], the system named is Mus musculus. The data set is described as follows: Antinociceptive activity in Albino Swiss mouse assessed as inhibition of acetic acid-induced writhing response at 0.05 ED50, ip administered 60 mins prior to test measured for 10 mins in presence of opioid receptor antagonist naloxone. Type of data set: functional, organism-based.
The test system of data set [25] is Mus musculus. In words: Decrease in body temperature in Albino Swiss mouse at 0.1 ED50, ip administered 60 mins before test measured 30 to 120 mins post dose. Type of data set: functional, organism-based. The method, boiled down: as §4

The structures appear in SMILES notation. Calls of active or inactive are those of the source. The rule behind the calls is not given here. Some results are limits rather than exact numbers.

One may read the Ki as the equilibrium dissociation constant of an inhibitor or competing ligand from its target. One may read the inhibition in vivo as how much of the control response was suppressed. A higher inhibition in vivo goes with a strong effect. One may read the ED50 as the dose that gives a 50% effect, or the effect in half of the subjects.

Chain of 5-hydroxytryptamine receptor 2A (P14842 whole entry): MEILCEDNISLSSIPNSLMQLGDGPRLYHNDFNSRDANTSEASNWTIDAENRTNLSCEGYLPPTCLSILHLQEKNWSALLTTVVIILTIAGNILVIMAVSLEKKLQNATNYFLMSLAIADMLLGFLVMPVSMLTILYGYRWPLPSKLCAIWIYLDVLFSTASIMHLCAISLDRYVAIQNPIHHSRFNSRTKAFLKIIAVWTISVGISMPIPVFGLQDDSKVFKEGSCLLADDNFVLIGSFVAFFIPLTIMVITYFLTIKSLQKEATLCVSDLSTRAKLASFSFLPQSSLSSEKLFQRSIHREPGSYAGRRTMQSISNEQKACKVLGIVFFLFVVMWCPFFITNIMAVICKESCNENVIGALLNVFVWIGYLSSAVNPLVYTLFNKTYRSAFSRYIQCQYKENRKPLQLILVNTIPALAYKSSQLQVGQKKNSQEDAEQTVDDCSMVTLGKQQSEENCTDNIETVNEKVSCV

Consider `Fc1ccc(NC(=S)Nc2cccc(C(F)(F)F)c2)cc1Cl`, for which, in [1], the result was inactive. Further, the Activity result in [2], in data set [3], in [4], in data set [8] and in data set [10] was “Non-toxic” each time. Besides, the inhibition constant Ki was 0.043 nM in data set [5] and more than 10 µM in data set [6]. For the same compound, testing at 28.6 mg/kg in [7] gave an inhibition in vivo of 51.6%. Further, the “inhibition (INH)” value in [9] is reported as 47.3%. Moreover, the 50% effective dose (ED50) in data set [11] came out at 286.2 mg/kg. Also, in data set [12], the outcome was Active. For the same compound, in data set [13], the inhibition entry was “inactive”. Also, in data set [14], the inhibition entry was “Dose-dependent effect”.

`O=C(c1ccc(F)cc1)C1CCN(CCn2c(=O)[nH]c3ccccc3c2=O)CC1` [KETANSERIN] registered an inhibition in vivo at 5 mg/kg in [15] of 100%. Moreover, in [16], the “inhibition (INH)” value is given as more than 80%.

Consider `FC(F)(F)c1cccc(NC(S)=NCc2ccccc2)c1`, for which the Activity is reported as 40% in data set [1]; “Non-toxic” in data set [2]; 46.66% in data set [18]; “Non-toxic” in data set [3]; “Non-toxic” in [4]; “Non-toxic” in data set [8]. In addition, in data set [10], the Activity result was “Non-toxic”. Moreover, at 36.55 mg/kg the inhibition in vivo in data set [17] was 69.4%. For the same compound, the Ki in [5] was 0.6 nM; in data set [6] it was more than 10 µM. Also, the inhibition entry in data set [19], in data set [20], in [9] and in data set [24] was “Active” throughout. The compound also displayed an inhibition in vivo at 73.1 mg/kg in data set [21] of 72.2%. For the same compound, the outcome in data set [22] was inactive. Besides, the outcome in data set [23] was Active. For the same compound, the ED50 in data set [11] turned out to be 731.3 mg/kg. Moreover, in [13], the “inhibition (INH)” value was determined as 73.3%. Besides, in data set [14], the inhibition entry is “Dose-dependent effect”.

As for `CC(NC(=S)Nc1ccc(Cl)c([N+](=O)[O-])c1)c1ccccc1` (stereo unspecified), in data set [1], the outcome was inactive. Besides, the Activity entry in data set [2], in data set [3], in [4], in [8] and in data set [10] was “Non-toxic” in each case. Further, the figures for the Ki in data set [5] and in data set [6] were more than 10000 nM and more than 10 µM, respectively. Besides, the inhibition entry in data set [19], in data set [20] and in data set [24] was “Active” each time. For the same compound, the inhibition result in [9] is “inactive”. For the same compound, the outcome in data set [25] was Active. Besides, the ED50 in data set [11] was found to be 1031.3 mg/kg. In addition, the “inhibition (INH)” value in [13] is 89%.

Source of the values: ChEMBL document CHEMBL3797076, “5-HT2 receptor affinity, docking studies and pharmacological evaluation of a series of 1,3-disubstituted thiourea derivatives” (Eur J Med Chem, 2016).
